# Experimental data taken from ChEMBL document CHEMBL1142330, “Omega-(2-Naphthyloxy) amino alkanes as a novel class of anti-hyperglycemic and lipid lowering agents” (Bioorg Med Chem, 2008).
# Test system: Rattus norvegicus
# Assay: Inhibition of phospholipids level in triton treated Charles Foster rat at 100 mg/kg, po
# Assay type: functional
# Summary of the method: (§1)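 Male Charles Foster rats (200–225 g) were used, six per group. They received Triton WR-1339 200 mg/kg i.p. together with oral compound at 100 mg/kg in 2% aqueous gum acacia, over 18 h; vehicle controls were included. Rats were then fasted overnight and bled retro-orbitally. Serum total cholesterol, phospholipids and triglyceride were assayed.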
row,SMILES,inhibition in vivo at 100 mg/kg [%]
1,CCCN(CCCOc1ccc2ccccc2c1)c1ccc(OC)cc1,27
2,COc1ccc(NCCCCOc2ccc3ccccc3c2)cc1,36

# Test system: Rattus norvegicus
# Assay: Antidiabetic activity in streptozotocin-induced diabetic albino Sprague-Dawley rat model assessed as decrease in blood glucose level at 100 mg/kg, po
# Assay type: functional
# Summary of the method: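 Overnight-fasted rats received streptozotocin 60 mg/kg i.p. in 100 mM citrate buffer, pH 4.5. After 48 h, animals with glucometer glucose of 200–400 mg/dl were grouped (n=6). Sample in 1% gum acacia was given orally at 100 mg/kg; controls received vehicle.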
row,SMILES,inhibition in vivo at 100 mg/kg [%]
1,Cc1ccc(S(=O)(=O)NC(=O)NN2CC3CCCC3C2)cc1 (configuration not stated) [GLICLAZIDE],27.7
2,COc1ccc(Cl)cc1C(=O)NCCc1ccc(S(=O)(=O)NC(=O)NC2CCCCC2)cc1 [GLYBURIDE],32.8

# Test system: Rattus norvegicus
# Assay: Antidiabetic activity in glucose loaded albino Sprague-Dawley rat model assessed as decrease in blood glucose level at 100 mg/kg, po
# Assay type: functional
# Summary of the method: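 Rats in groups of five were bled at baseline, then gavaged with test sample at 100 mg/kg. A glucose load of 2 g/kg was given 30 min later. Blood was collected at 30, 60, 90 and 120 min.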
row,SMILES,inhibition in vivo at 100 mg/kg [%]
1,CCCCCCCCNCCCOc1ccc2ccccc2c1,17
2,Cc1ccc(NCCCCOc2ccc3ccccc3c2)cc1,3.21
3,CCN(CCCOc1ccc2ccccc2c1)c1ccc(OC)cc1,6.88
4,COc1ccc(NCCOc2ccc3ccccc3c2)cc1,10.6
5,CCCN(CCCOc1ccc2ccccc2c1)c1ccc(OC)cc1,11.6
6,COc1ccc(NCCCCOc2ccc3ccccc3c2)cc1,3.89
7,c1ccc(CNCCCOc2ccc3ccccc3c2)cc1,13.8

# Test system: Rattus norvegicus
# Assay: Antidiabetic activity in sucrose loaded albino Sprague-Dawley rat model assessed as decrease in blood glucose level at 100 mg/kg, po
# Assay type: functional
# Summary of the method: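 Male Sprague–Dawley rats were fasted overnight and used in groups of five. Baseline blood was taken, then test sample was gavaged at 100 mg/kg. A sucrose load of […] followed 30 min later.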
row,SMILES,inhibition in vivo at 100 mg/kg [%]
1,Cc1ccc(S(=O)(=O)NC(=O)NN2CC3CCCC3C2)cc1 (configuration not stated) [GLICLAZIDE],44.8
2,COc1ccc(Cl)cc1C(=O)NCCc1ccc(S(=O)(=O)NC(=O)NC2CCCCC2)cc1 [GLYBURIDE],33.9
3,CCCCCCCCNCCCOc1ccc2ccccc2c1,32
4,Cc1ccc(NCCCCOc2ccc3ccccc3c2)cc1,6.9
5,CCN(CCCOc1ccc2ccccc2c1)c1ccc(OC)cc1,13.5
6,COc1ccc(NCCOc2ccc3ccccc3c2)cc1,19.4
7,CCCN(CCCOc1ccc2ccccc2c1)c1ccc(OC)cc1,37.2
8,COc1ccc(NCCCCOc2ccc3ccccc3c2)cc1,5.09
9,c1ccc(CNCCCOc2ccc3ccccc3c2)cc1,40.5

# Test system: Rattus norvegicus
# Assay: Inhibition of cholesterol level in triton treated Charles Foster rat at 100 mg/kg, po
# Assay type: functional
# Summary of the method: as §1
row,SMILES,inhibition in vivo at 100 mg/kg [%]
1,CCCN(CCCOc1ccc2ccccc2c1)c1ccc(OC)cc1,14
2,COc1ccc(NCCCCOc2ccc3ccccc3c2)cc1,24

# Test system: Rattus norvegicus
# Assay: Inhibition of triglyceride level in triton treated Charles Foster rat at 100 mg/kg, po
# Assay type: functional
# Summary of the method: as §1
row,SMILES,inhibition in vivo at 100 mg/kg [%]
1,CCCN(CCCOc1ccc2ccccc2c1)c1ccc(OC)cc1,12
2,COc1ccc(NCCCCOc2ccc3ccccc3c2)cc1,22

# Molecular target: T1, Peroxisome proliferator-activated receptor delta (Homo sapiens) (UniProt Q03181)
# T1 sequence (whole entry): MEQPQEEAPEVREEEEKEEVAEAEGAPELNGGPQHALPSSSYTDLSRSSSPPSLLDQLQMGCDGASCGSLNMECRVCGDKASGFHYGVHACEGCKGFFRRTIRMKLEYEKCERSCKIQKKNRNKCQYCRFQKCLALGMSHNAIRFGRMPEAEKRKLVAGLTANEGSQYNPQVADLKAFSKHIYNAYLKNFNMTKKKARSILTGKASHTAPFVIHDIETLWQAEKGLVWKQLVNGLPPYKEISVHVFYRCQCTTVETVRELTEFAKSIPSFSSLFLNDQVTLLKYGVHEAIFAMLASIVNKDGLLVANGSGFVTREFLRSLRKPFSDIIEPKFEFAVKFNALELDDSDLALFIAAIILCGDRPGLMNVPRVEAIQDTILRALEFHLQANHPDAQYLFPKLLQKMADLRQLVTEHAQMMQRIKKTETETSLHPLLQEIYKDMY
# Assay: Inhibition of PPARdelta at 3 uM
row,inhibition [%],SMILES
1,7.9,CCCCCCCCNCCCOc1ccc2ccccc2c1
2,17.3,CCN(CCCOc1ccc2ccccc2c1)c1ccc(OC)cc1
3,24.6,COc1ccc(NCCOc2ccc3ccccc3c2)cc1
4,9.6,CCCN(CCCOc1ccc2ccccc2c1)c1ccc(OC)cc1
5,16.3,COc1ccc(NCCCCOc2ccc3ccccc3c2)cc1
6,29.1,c1ccc(CNCCCOc2ccc3ccccc3c2)cc1

# Molecular target: T2, Peroxisome proliferator-activated receptor alpha (Homo sapiens) (UniProt Q07869)
# T2 sequence (whole entry): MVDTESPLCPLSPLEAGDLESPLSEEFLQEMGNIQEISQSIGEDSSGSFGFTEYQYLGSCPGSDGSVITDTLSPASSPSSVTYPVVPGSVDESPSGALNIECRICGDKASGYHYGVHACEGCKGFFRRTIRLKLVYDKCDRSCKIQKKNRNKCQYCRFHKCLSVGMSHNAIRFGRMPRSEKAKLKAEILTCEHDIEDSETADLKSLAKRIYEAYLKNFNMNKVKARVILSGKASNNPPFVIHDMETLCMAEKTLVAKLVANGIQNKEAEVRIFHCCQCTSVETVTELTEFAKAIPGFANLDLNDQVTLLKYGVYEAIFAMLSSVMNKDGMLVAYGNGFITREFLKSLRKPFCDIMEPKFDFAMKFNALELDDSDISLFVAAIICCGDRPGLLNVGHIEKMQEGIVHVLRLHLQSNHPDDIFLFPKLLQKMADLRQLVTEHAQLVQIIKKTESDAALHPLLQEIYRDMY
# Assay: Inhibition of PPARalpha at 50 uM
row,inhibition [%],SMILES
1,11.4,CCCCCCCCNCCCOc1ccc2ccccc2c1
2,20.3,CCN(CCCOc1ccc2ccccc2c1)c1ccc(OC)cc1
3,22.2,COc1ccc(NCCOc2ccc3ccccc3c2)cc1
4,55.5,CCO[C@@H](Cc1ccc(OCCc2ccc(OS(C)(=O)=O)cc2)cc1)C(=O)O
5,10.9,CCCN(CCCOc1ccc2ccccc2c1)c1ccc(OC)cc1
6,18.3,COc1ccc(NCCCCOc2ccc3ccccc3c2)cc1
7,28.4,c1ccc(CNCCCOc2ccc3ccccc3c2)cc1
